Results published in PMC2688716 (European neuropsychopharmacology : the journal of the …, 2008).
Where a name gives a salt, the structure may show the parent alone.

Key:
male, Swiss Webster mice [1] = assay: Locomotor activity measurements; format: in vivo, mouse; conditions: i.p.
NG108-15 cells = assay: Cytotoxicity; format: cell-based; conditions: methamphetamine 10–300 μM; 24 h and 48 h; 37° C; P < 0.0001
male, Swiss Webster mice [2] = assay: Dopamine transporter; conditions: 4 times at 2 h intervals
Serotonin transporter = Serotonin transporter (Rattus norvegicus, UniProt P31652); assay: Radioligand binding, serotonin transporter; conditions: 0.2 nM [3H]paroxetine; nonspecific 1.5 μM imipramine; rat brainstem; 90 min at 25° C; in-house; >10,000 = less than 30% displacement
Melatonin receptor = assay: Radioligand binding, melatonin receptors; conditions: 70 pM [125I]2-Iodomelatonin; nonspecific 0.1 μM 2-iodomelatonin; chicken brain; by NOVASCREEN; >10,000 = less than 30% displacement
Method in brief: (§1)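 Run by a contract screening service. Binding was measured in tissue homogenates. Ki was calculated with the Cheng-Prusoff equation from separately determined Kd values and reported as mean ± SEM of replicate assays.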

[3] = target: Muscarinic, central receptor; assay: Radioligand binding, muscarinic central; conditions: 0.15 nM [3H]QNB; nonspecific 0.1 μM atropine; rat cerebral cortex; by NOVASCREEN; >10,000 = less than 30% displacement
[4] = target: Muscarinic, peripheral receptor; assay: Radioligand binding, muscarinic peripheral; conditions: 0.3 nM [3H]QNB; nonspecific 0.1 μM atropine; guinea pig bladder; by NOVASCREEN; >10,000 = less than 30% displacement
[5] = target: Calcium, type N ion channel (Rattus norvegicus, UniProt Q02294); assay: Radioligand binding, calcium channel type N; conditions: 0.01 nM [125I]ω-conotoxin GVIA; nonspecific 0.1 μM ω-conotoxin GVIA; rat cerebral cortex; by NOVASCREEN; >10,000 = less than 30% displacement
[6] = target: Potassium, ATP-sensitive ion channel; assay: Radioligand binding, ATP-sensitive potassium channel; conditions: 0.2 nM [3H]glibenclamide; nonspecific 0.1 μM glibenclamide; rat cerebral cortex; by NOVASCREEN; >10,000 = less than 30% displacement
Method in brief: as §1

male, Swiss Webster mice [7] = assay: Dopamine assay, striatum; format: in vivo, mouse; conditions: AC927 10 mg/kg pretreatment + methamphetamine 5 mg/kg; Tukey q=5.58, P < 0.01
male, Swiss Webster mice [8] = assay: Dopamine assay, cerebellum; format: in vivo, mouse; conditions: AC927 10 mg/kg pretreatment + methamphetamine 5 mg/kg; Tukey q=4.55, P < 0.05
male, Swiss Webster mice [9] = assay: Core body temperature measurements; format: in vivo, mouse; conditions: AC927 5–20 mg/kg, i.p., 4 times at 2 h intervals; measured 1 h after each injection
[10] = ref Matsumoto and Mack, 2001; Matsumoto et al., 2002, 2003; cited from earlier work
tumor cells = conditions: through a σ receptor-mediated mechanism; ref Crawford et al., 2002; cited from earlier work

Sequence of Serotonin transporter (P31652 whole entry): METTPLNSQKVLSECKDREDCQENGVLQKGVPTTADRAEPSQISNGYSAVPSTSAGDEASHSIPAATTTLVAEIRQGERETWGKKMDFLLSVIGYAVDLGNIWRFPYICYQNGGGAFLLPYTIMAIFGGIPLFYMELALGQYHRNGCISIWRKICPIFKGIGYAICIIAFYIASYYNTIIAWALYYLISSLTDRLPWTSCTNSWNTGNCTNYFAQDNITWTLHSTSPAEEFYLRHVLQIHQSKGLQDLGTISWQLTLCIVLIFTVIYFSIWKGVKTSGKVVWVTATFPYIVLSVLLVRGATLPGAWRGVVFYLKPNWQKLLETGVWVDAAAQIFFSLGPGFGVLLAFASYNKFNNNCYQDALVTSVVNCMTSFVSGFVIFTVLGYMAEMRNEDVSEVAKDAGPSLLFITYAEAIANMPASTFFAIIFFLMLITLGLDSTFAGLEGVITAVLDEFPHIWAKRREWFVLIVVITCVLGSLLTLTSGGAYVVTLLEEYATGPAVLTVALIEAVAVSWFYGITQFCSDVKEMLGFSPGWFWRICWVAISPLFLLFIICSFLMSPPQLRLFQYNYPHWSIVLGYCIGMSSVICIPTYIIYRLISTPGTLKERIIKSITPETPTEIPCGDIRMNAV
Sequence of Calcium, type N ion channel (P54287 whole entry): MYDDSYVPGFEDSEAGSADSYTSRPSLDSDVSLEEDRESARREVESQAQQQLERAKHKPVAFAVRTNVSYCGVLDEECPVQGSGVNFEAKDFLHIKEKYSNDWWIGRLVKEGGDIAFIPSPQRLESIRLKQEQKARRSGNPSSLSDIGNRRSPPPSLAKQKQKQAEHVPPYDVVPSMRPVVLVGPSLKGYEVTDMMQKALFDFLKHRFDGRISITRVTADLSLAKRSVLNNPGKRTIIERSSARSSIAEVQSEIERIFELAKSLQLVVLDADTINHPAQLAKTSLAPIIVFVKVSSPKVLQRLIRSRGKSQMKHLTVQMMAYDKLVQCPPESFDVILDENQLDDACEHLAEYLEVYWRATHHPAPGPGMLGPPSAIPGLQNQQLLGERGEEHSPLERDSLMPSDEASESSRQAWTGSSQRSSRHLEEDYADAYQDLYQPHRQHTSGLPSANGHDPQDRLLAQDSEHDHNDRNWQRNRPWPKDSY
Sequence of Calcium, type N ion channel (P54290 945-1091, further chain): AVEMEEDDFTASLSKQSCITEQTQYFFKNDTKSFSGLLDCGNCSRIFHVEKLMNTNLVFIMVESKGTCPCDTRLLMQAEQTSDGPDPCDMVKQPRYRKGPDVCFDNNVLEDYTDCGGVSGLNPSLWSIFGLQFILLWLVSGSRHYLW
Sequence of Calcium, type N ion channel (Q02294 whole entry): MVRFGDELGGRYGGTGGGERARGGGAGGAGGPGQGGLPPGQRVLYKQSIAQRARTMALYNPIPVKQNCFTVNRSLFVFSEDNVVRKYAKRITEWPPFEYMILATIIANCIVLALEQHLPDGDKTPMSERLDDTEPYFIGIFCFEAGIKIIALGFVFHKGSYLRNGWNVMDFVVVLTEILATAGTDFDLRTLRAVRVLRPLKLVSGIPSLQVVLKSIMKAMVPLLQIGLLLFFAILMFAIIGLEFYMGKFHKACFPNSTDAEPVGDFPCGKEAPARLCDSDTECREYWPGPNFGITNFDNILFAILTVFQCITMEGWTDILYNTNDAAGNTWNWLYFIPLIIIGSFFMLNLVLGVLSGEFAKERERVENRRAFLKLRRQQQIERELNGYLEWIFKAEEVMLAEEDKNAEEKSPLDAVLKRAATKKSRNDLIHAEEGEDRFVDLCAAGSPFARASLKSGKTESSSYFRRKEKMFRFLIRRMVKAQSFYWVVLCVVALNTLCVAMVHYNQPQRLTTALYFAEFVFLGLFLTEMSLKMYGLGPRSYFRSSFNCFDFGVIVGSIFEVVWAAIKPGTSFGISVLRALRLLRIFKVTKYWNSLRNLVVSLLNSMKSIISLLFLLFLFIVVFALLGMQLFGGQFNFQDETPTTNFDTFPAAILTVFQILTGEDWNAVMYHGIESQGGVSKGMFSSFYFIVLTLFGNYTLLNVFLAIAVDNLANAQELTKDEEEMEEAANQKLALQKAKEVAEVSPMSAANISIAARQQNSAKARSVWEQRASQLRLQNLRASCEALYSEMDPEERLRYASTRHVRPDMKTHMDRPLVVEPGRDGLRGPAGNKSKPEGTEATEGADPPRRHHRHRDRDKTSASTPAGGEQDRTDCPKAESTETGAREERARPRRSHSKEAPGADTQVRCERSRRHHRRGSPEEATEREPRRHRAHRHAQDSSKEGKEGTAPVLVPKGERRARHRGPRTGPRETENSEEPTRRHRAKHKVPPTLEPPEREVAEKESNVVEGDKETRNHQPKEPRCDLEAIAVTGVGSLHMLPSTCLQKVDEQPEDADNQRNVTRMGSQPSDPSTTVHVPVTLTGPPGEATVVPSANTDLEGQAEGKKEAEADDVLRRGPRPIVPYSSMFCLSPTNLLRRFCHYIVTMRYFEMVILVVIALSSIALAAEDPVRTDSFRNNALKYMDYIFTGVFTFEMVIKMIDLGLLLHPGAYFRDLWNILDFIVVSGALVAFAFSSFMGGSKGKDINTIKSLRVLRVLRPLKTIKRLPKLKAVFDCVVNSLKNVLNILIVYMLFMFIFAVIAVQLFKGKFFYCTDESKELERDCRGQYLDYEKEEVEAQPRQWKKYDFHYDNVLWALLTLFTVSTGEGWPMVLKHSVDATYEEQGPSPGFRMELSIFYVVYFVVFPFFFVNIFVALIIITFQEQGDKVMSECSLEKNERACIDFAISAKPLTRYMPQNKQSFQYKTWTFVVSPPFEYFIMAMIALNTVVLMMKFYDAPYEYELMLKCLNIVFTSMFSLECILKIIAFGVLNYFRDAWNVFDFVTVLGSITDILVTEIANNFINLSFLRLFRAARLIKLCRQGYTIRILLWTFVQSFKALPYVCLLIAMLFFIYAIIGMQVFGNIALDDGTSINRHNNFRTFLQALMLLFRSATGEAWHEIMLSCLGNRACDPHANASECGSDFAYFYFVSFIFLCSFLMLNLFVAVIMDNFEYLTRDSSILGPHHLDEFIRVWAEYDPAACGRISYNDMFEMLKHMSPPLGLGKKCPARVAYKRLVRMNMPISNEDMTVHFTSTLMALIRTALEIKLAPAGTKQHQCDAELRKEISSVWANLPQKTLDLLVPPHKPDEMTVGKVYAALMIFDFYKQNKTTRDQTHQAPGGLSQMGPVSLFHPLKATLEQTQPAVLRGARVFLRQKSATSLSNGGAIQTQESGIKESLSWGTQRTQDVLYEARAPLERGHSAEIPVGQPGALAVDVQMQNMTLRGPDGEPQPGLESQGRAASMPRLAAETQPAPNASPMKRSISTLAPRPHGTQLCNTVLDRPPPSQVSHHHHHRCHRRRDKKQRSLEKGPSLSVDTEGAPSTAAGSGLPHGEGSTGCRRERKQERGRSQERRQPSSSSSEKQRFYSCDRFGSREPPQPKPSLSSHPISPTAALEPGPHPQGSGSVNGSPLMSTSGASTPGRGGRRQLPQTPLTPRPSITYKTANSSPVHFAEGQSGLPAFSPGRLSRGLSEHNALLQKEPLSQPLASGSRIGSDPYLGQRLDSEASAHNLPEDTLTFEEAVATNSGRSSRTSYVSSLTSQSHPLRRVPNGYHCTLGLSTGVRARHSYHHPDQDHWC
Sequence of Calcium, type N ion channel (P54290 25-944, further chain): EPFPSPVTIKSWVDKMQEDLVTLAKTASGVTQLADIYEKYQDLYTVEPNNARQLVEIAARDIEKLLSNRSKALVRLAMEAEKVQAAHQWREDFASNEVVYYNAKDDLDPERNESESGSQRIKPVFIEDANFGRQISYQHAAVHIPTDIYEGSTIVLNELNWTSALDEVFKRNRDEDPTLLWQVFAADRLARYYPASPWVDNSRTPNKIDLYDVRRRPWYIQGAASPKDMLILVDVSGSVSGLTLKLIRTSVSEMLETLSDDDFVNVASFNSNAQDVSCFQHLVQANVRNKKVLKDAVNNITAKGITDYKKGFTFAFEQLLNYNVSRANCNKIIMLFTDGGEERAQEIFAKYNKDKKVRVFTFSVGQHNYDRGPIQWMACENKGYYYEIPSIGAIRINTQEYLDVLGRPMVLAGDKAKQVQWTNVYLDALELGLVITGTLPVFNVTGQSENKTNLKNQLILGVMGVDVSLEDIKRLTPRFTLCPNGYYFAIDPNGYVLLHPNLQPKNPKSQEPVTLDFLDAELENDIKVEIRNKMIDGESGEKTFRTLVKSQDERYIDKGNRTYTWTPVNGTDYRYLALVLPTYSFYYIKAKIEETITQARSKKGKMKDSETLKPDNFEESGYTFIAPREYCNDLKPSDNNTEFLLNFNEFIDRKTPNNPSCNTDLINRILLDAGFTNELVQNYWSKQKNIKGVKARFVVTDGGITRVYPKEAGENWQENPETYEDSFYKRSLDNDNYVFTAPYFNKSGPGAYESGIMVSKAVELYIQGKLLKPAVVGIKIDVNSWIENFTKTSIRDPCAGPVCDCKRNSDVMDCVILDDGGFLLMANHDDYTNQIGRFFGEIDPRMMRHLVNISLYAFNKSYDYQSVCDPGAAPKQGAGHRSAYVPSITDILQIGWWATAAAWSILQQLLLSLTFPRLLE

Structure (SMILES) | Locomotor activity, dose response of methamphetamine (male, Swiss Webster mice [1]; methamphetamine 0–1 mg/kg, activity quantified for 30 min, F(3,34)=5.93, P < 0.005) | Locomotor activity vs. saline control (male, Swiss Webster mice [1]; methamphetamine 1 mg/kg, Dunnett q=3.61, P < 0.01) | Cytotoxicity (cell morphology score), methamphetamine (NG108-15 cells) | DAT immunoreactivity in striatum, methamphetamine (male, Swiss Webster mice [2]; methamphetamine 5 mg/kg, i.p., one week later, q=14.26, P < 0.001) | Ki (Serotonin transporter) [µM] | Ki (Melatonin receptor) [µM] | Ki [3] [µM] | Ki [4] [µM] | Ki [5] [µM] | Ki [6] [µM] | Locomotor activity, dose response of AC927 alone (male, Swiss Webster mice [1]; AC927 0–20 mg/kg, activity quantified for 30 min, F(2,23)=7.45, P < 0.005) | Locomotor activity vs. saline control (male, Swiss Webster mice [1]; AC927 alone 10 mg/kg, q=1.09, n.s.) | Locomotor activity vs. saline control (male, Swiss Webster mice [1]; AC927 alone 20 mg/kg, q=3.80, P < 0.01) | Methamphetamine-induced striatal dopamine depletion, AC927 10 mg/kg (male, Swiss Webster mice [7]) | Methamphetamine-induced cerebellar dopamine depletion, AC927 10 mg/kg (male, Swiss Webster mice [8]) | Core body temperature, AC927 alone (male, Swiss Webster mice [9]) | Acute locomotor stimulant effects of cocaine [10] | Apoptosis in tumor cells (tumor cells) | DAT immunoreactivity in striatum, AC927 alone (male, Swiss Webster mice [2]; AC927 10 mg/kg, i.p. + saline, q=3.56, n.s.)
CN[C@@H](C)Cc1ccccc1 [Methamphetamine, Methamphetamine hydrochloride, reference compound] | progressive increase in locomotor activity | differed significantly from the saline control | concentration dependent increase in neurotoxicity | significant reduction in DAT immunoreactivity |  |  |  |  |  |  |  |  |  |  |  |  |  |  | 
O=C(O)C(=O)O.c1ccc(CCN2CCCCC2)cc1 [AC927, N-phenethylpiperidine oxalate] |  |  |  |  | > 10 | > 10 | > 10 | > 10 | > 10 | > 10 | dose dependently decreased locomotor activity | did not differ significantly from the saline control | differed significantly from the saline control | significantly attenuated | significantly attenuated | did not significantly change core body temperature | significantly attenuate the acute locomotor stimulant effects of cocaine | attenuate apoptosis in tumor cells | no significant effects on DAT expression
